Experimental data reported in ChEMBL document CHEMBL1155769 (Antimicrob Agents Chemother, 2007).
Activity calls are given as the source filed them. No cut-off for these calls is given here.

Experiments:
[1] = Toxicity against human erythrocytes assessed as potentiation of heme-induced hemolysis at 10 uM in presence of heme; assay type: cell-based; details: erythrocyte
Outline: (§1)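 Washed fresh human erythrocytes (0.5% in PBS, pH 7.4) were used. Heme, either 0–20 µM with 10 µM drug or 10 µM with various drug concentrations, was preincubated 10 min in PBS, then cells were added. Plates were shaken 2 h at 37°C and read at 630 nm. Percent hemolysis was calculated relative to a cells-only control. Error bars are SD.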

[2] = Toxicity against human erythrocytes assessed as heme-induced hemolysis up to 30 uM in absence of heme; assay type: cell-based; details: erythrocyte
Outline: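 Fresh heparinized human donor erythrocytes, washed six times in PBS, pH 7.4, used as a 0.5% suspension. Drugs up to 30 µM without heme were tested. Hemolysis was followed by turbidity at 630 nm, with a cells-only well taken as 0% hemolysis.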

[3] = Binding affinity to heme in phosphate buffer at pH 7.4 by Hills plot
[4] = Inhibition of beta-hematin formation after 16 hrs
[5] = Binding affinity to heme in HEPES buffer at pH 7.4 upto 60 uM after 30 mins by Jobs plot
Plasmodium falciparum = assay: Antimalarial activity against chloroquine-sensitive Plasmodium falciparum D6 infected in human erythrocytes after 48 hrs; assay type: functional, organism-based; details: D6, 48 h
Outline: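 Human erythrocytes infected with chloroquine-sensitive P. falciparum clone D6, mainly rings, at 4% parasitemia and 5% hematocrit. Cultured in RPMI 1640 with 10% human AB serum, with serial drug dilutions in triplicate. Incubated 48 h at 37°C in a candle jar. Parasitized cells per 10,000 counted on Giemsa-stained thin smears. Inhibition vs drug-free control was plotted, and IC50 (µM) read graphically.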

[6] = Binding affinity to heme in HEPES buffer at pH 7.4 upto 20 uM after 30 mins by Jobs plot
Outline: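 Continuous-variation (Job's) method: drug and heme mixed in 40% DMSO buffered with 20 mM HEPES, pH 7.4, at a constant combined final concentration of 10 µM. Mixtures were held 30 min at room temperature (25°C). Differential absorbance at 400 nm was taken as the mixture absorbance minus the summed heme and drug absorbances. Three independent experiments, mean ± SEM.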

[7] = Binding affinity to heme in HEPES buffer at pH 7.4 after 30 mins by Jobs plot
Outline: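 Continuous-variation (Job's) plot: drug–heme mixtures in 40% DMSO buffered with 20 mM HEPES, pH 7.4, total heme plus drug held at 10 µM. Incubated 30 min at room temperature (25°C). Differential absorbance at 400 nm was taken as mixture minus summed heme and drug absorbance. Mean ± SEM of three independent experiments.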

[8] = Toxicity against human erythrocytes assessed as potentiation of heme-induced hemolysis in presence of variable concentration of heme; assay type: cell-based; details: erythrocyte; outline: as §1

SMILES | Activity [1] | Activity [2] | Ka [3] | IC50 [4] | Activity [5] | IC50 (Plasmodium falciparum) | Activity [6] | Activity [3] | Activity [7] | Activity [8]
COc1cc(NC(C)CCCN)c2nc(C(C)(C)C)ccc2c1 (centres undefined) | Dose-dependent effect | Not Active | 0.61 ×10⁵ /M | 2900 nM | Active | 100 nM | – | – | – | –
CCN(CC)CCCC(C)Nc1ccnc2cc(Cl)ccc12 (centres undefined) [CHLOROQUINE] | Dose-dependent effect | Not Active | – | – | – | – | Active | – | – | –
COc1cc(NC(C)CCCN)c2ncccc2c1 (centres undefined) [PRIMAQUINE] | Not Active | Not Active | – | – | – | – | – | inactive | inactive | Not Active
